The values below come from ChEMBL document CHEMBL2016473, “Synthesis of new opioid derivatives with a propellane skeleton and their pharmacology. Part 2: Propellane derivatives with an amide side chain” (Bioorg Med Chem Lett, 2012).

In assay [1] the target is Delta-type opioid receptor (Mus musculus, UniProt P32300). Briefly: Displacement of [3H]DPDPE from delta opioid receptor in mouse whole brain without cerebellum. An outline of the steps: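 Competitive binding against [3H]DPDPE as the delta radioligand, on membranes from mouse whole brain with the cerebellum removed. Run in duplicate, with results reported as Ki.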
Chain of Delta-type opioid receptor (P32300 whole entry, looked up): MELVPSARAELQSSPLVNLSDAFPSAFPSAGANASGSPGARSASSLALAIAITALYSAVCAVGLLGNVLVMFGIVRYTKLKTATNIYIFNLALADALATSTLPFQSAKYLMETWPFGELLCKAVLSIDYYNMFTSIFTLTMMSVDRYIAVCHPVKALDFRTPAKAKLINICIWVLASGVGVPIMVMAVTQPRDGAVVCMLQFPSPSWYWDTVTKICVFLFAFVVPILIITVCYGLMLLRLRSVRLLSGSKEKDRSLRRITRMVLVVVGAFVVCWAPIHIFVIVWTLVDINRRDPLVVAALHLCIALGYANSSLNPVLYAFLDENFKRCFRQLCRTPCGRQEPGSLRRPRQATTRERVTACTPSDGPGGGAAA
A general note: Displacement assays read how much labelled ligand stays bound in the presence of the test substance.

Assay [2] is described as follows: Selectivity ratio of Ki for mouse delta opioid receptor to Ki for guinea pig kappa opioid receptor.
Assay [3] can be described thus: Selectivity ratio of Ki for mouse mu opioid receptor to Ki for guinea pig kappa opioid receptor.
Assay [4] deals with Mu-type opioid receptor (Mus musculus, UniProt P42866). Put plainly: Displacement of [3H]DAMGO from mu opioid receptor in mouse whole brain without cerebellum. An outline of the steps:
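Competitive binding against [3H]DAMGO as the mu radioligand, on membranes from mouse whole brain with the cerebellum removed. Run in duplicate, with results reported as Ki.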

The target in assay [5] is Kappa-type opioid receptor (Cavia porcellus, UniProt P41144). Briefly: Displacement of [3H]U69593 from kappa opioid receptor in guinea pig cerebellum. An outline of the steps:
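Competitive binding against [3H]U-69,593 as the kappa radioligand, on guinea pig cerebellum membranes. Run in duplicate, with results reported as Ki.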

SMILES strings stand for the structures.

In general, Ki refers to the equilibrium dissociation constant of an inhibitor or competing ligand from its target. A lower Ki goes with a stronger hold on the target.

Chain of Mu-type opioid receptor (P42866 whole entry): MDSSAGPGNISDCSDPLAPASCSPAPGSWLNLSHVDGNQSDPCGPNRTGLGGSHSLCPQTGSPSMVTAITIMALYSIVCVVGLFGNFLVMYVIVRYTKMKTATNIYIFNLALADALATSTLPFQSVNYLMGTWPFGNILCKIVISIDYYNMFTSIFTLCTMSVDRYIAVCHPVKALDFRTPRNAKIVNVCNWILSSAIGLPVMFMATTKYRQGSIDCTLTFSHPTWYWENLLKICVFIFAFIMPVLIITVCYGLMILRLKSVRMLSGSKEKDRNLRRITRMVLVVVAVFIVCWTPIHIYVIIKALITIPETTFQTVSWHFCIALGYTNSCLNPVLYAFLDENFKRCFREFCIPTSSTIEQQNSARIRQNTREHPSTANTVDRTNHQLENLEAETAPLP
Chain of Kappa-type opioid receptor (P41144 whole entry): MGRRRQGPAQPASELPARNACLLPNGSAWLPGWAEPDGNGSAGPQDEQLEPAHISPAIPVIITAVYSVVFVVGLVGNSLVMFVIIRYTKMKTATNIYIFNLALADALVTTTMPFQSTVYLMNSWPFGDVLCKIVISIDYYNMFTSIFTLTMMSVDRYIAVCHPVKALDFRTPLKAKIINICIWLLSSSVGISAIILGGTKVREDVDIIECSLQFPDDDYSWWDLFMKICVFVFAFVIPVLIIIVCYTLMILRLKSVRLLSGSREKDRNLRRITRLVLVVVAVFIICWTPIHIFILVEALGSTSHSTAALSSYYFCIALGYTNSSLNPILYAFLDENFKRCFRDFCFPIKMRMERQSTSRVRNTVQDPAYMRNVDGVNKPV

For the molecule `O=C(NCCc1ccccc1)C1=CCC23CCN(CC4CC4)CC2(C1)Cc1ccc(O)cc13` (stereo not given), the Ki in assay [1] stood at 412 nM; in assay [4] it was 35.9 nM; in assay [5], 253 nM. In addition, the Ratio Ki stood at 1.63 in assay [2] and 0.14 in assay [3].
The matching figures for `O=C(Nc1ccccc1)[C@H]1CCC23CCN(CC4CC4)CC2(Cc2ccc(O)cc23)C1` (stereo not given in full): 207 nM, 80.8 nM, 108 nM, 1.92 and 0.75.
With `O=C(NCc1ccccc1)[C@@H]1CCC23CCN(CC4CC4)CC2(Cc2ccc(O)cc23)C1` (stereo not given in full), the Ki in assay [1] is above 1000 nM; in assay [4], 106 nM; in assay [5], 19.2 nM. Besides, the Ratio Ki in assay [3] is 5.52.
In the case of `O=C(NCCc1ccccc1)[C@@H]1CCC23CCN(CC4CC4)CC2(Cc2ccc(O)cc23)C1` (stereo not given in full), the inhibitory constant (Ki) is above 1000 nM in assay [1], 54.1 nM in assay [4] and 169 nM in assay [5]. Besides, in assay [3], the Ratio Ki was determined as 0.32.
With `O=C(NCc1ccccc1)C1=CCC23CCN(CC4CC4)CC2(C1)Cc1ccc(O)cc13` (stereo not given), the values for the Ki in assay [1], in assay [4] and in assay [5] were 298 nM, 33.9 nM and 72.7 nM, respectively. In addition, the Ratio Ki was determined as 4.1 in assay [2] and 0.47 in assay [3].
For `CN(C(=O)/C=C/c1ccoc1)[C@H]1CCC23Cc4ccc(O)cc4C2(CCN(CC2CC2)C3)C1` (stereo not given in full) the same measures were 35 nM, 2.2 nM, 0.83 nM, 42.2 and 2.65.
As to `O=C(NCCc1ccccc1)[C@H]1CCC23CCN(CC4CC4)CC2(Cc2ccc(O)cc23)C1` (stereo not given in full), the inhibition constant Ki in assay [1] was above 1000 nM; in assay [4] it was 453 nM; in assay [5], 641 nM. In assay [3], the Ratio Ki amounted to 0.71.
As for `O=C(NCc1ccccc1)[C@H]1CCC23CCN(CC4CC4)CC2(Cc2ccc(O)cc23)C1` (stereo not given in full), the Ki in assay [1] is above 1000 nM; in assay [4], 112 nM; in assay [5], above 1000 nM.
Consider `O=C(Nc1ccccc1)[C@@H]1CCC23CCN(CC4CC4)CC2(Cc2ccc(O)cc23)C1` (stereo not given in full), for which the Ki in assay [1] was determined as 282 nM; in assay [4], 79.7 nM; in assay [5], 13.4 nM. Besides, the Ratio Ki in assay [2] is 21; in assay [3], 5.95.
For `CN(C(=O)CCc1ccccc1)[C@@H]1CCC23Cc4ccc(O)cc4C2(CCN(CC2CC2)C3)C1` (stereo not given in full) the same measures were 65.2 nM, 31.9 nM, 16.4 nM, 3.98 and 1.95.
For `O=C(Nc1ccccc1)C1=CCC23CCN(CC4CC4)CC2(C1)Cc1ccc(O)cc13` (stereo not given) the same measures were 192 nM, 12.4 nM, 46.7 nM, 4.11 and 0.27.
For `CN(C(=O)CCc1ccccc1)[C@H]1CCC23Cc4ccc(O)cc4C2(CCN(CC2CC2)C3)C1` (stereo not given in full) the same measures were 44.3 nM, 1.23 nM, 7.1 nM, 6.24 and 0.17.
For the molecule `CN(C(=O)/C=C/c1ccoc1)[C@@H]1CCC23Cc4ccc(O)cc4C2(CCN(CC2CC2)C3)C1` (stereo not given in full), the Ki was 121 nM in assay [1], 12.2 nM in assay [4] and 3.43 nM in assay [5]. The Ratio Ki in assay [2] was 35.3; in assay [3] it was 3.56.
